{"data": "Published values collected from several papers", "effect on": "cell growth or viability", "note": "Each line is one published result; the experiments were not run side by side."}
{"SMILES": "CN1C(=O)/C(=N\\NC(=O)c2cc3ccccc3[nH]2)c2ccccc21", "cell line": "ZR75", "IC50 [µM]": 1.53}
{"SMILES": "O=C1NCCc2[nH]c(-c3ccncc3)cc21", "cell line": "SR", "IC50 [µM]": 0.286}
{"SMILES": "CCCCC(C(=O)COc1c(F)c(F)cc(F)c1F)n1cc([C@@](C)(NCc2ccc3ncccc3c2)C2CCC2)nn1 (stereo partly shown)", "cell line": "BESM", "conditions": "72 h", "IC50 [µM]": "> 10"}
{"SMILES": "CN1C(=O)/C(=N\\NC(=O)c2cc3ccccc3[nH]2)c2cc(Cl)ccc21", "cell line": "ZR75", "IC50 [µM]": 0.84}
{"SMILES": "CC(=O)O[C@H]1C(=O)[C@@]2(C)[C@H]([C@H](OC(=O)c3ccccc3)[C@]3(O)C[C@H](OC(=O)[C@H](O)[C@@H](NC(=O)c4ccccc4)c4ccccc4)C(C)=C1C3(C)C)[C@]1(OC(C)=O)CO[C@@H]1C[C@@H]2O", "cell line": "COR-L23", "test": "SRB", "IC50 [µM]": 0.0021}
{"SMILES": "O=C(Nc1cccc(Cl)c1)Nc1cccc(C(=O)Nc2ccc3[nH]ncc3c2)c1", "cell line": "KM12", "test": "ATP luminescence", "conditions": "72 h", "IC50 [µM]": "> 50"}
{"SMILES": "CCC(C(=O)COc1c(F)c(F)cc(F)c1F)n1cc([C@@](C)(NCc2ccc3ncccc3c2)C(C)C)nn1 (stereo partly shown)", "cell line": "BESM", "conditions": "72 h", "IC50 [µM]": "> 10"}
{"SMILES": "Cc1[nH]c2ccccc2c1CCNCc1ccc(/C=C/C(=O)NO)cc1", "cell line": "A2780C/P", "test": "crystal violet", "conditions": "48 h", "IC50 [µM]": 0.0088}
{"SMILES": "O=C(Nc1ccc2[nH]ncc2c1)c1cccc(NC(=S)Nc2ccc(F)cc2F)c1", "cell line": "KM12", "test": "ATP luminescence", "conditions": "72 h", "IC50 [µM]": 30.6}
{"SMILES": "Cc1[nH]c(/C=C2\\C(=O)Nc3ccc(S(=O)(=O)N(C)c4cccc(Cl)c4)cc32)c(C)c1C(=O)N1CCN(C)CC1", "cell line": "Rh41", "conditions": "72 h", "IC50 [µM]": 1.84}
{"SMILES": "O=C(Nc1cccc(C(=O)Nc2ccc3[nH]ncc3c2)c1)Nc1ccccc1C(F)(F)F", "cell line": "KM12", "test": "ATP luminescence", "conditions": "72 h", "IC50 [µM]": 43.7}
{"SMILES": "CN1CCN(Cc2ccc(Nc3ncc(Cl)c(Nc4ccccc4S(=O)(=O)N(C)C)n3)cc2)CC1", "cell line": "PSN1", "IC50 [µM]": 0.006}
{"SMILES": "C[C@H]1O[C@@H](n2cc(F)c(=O)[nH]c2=O)[C@H](O)[C@@H]1O", "cell line": "Hep3B", "test": "CCK-8", "conditions": "48 h", "IC50 [µM]": 13.2}
{"SMILES": "CC(C)C[C@H](NC(=O)[C@H](Cc1ccccc1)NC(=O)c1cnccn1)B(O)O", "cell line": "NCI-H2110", "test": "ATP luminescence", "IC50 [µM]": 0.017}
{"SMILES": "O=C(Nc1ccccc1)Nc1cccc(C(=O)Nc2ccc3[nH]ncc3c2)c1", "cell line": "KM12", "test": "ATP luminescence", "conditions": "72 h", "IC50 [µM]": "> 50"}
{"SMILES": "CCC(C(=O)COc1c(F)c(F)cc(F)c1F)n1cc([C@](C)(CC(C)C)NCc2ccc3ncccc3c2)nn1 (stereo partly shown)", "cell line": "BESM", "conditions": "72 h", "IC50 [µM]": "> 10"}
{"SMILES": "O=C(/C=C/C=C/c1ccc2c(c1)OCO2)N1CCCCC1", "cell line": "COR-L23", "test": "SRB", "IC50 [µM]": 74.8}
{"SMILES": "C[C@@H](Oc1cc(-c2cnn(C3CCNCC3)c2)cnc1N)c1c(Cl)ccc(F)c1Cl", "cell line": "Rh41", "conditions": "72 h", "IC50 [µM]": 0.45}
{"SMILES": "O=C(Nc1cccc(C(=O)Nc2ccc3[nH]ncc3c2)c1)Nc1ccccc1F", "cell line": "KM12", "test": "ATP luminescence", "conditions": "72 h", "IC50 [µM]": 48.3}
{"SMILES": "COc1cc(Nc2nccc(-c3cnn4nc(OC)ccc34)n2)cc(C(F)(F)F)c1", "cell line": "NCI-H2110", "test": "ATP luminescence", "IC50 [µM]": 0.63}
{"SMILES": "CCCCC[C@H](O)CC(=O)CCc1ccc(O)c(OC)c1", "cell line": "COR-L23", "test": "SRB", "IC50 [µM]": 199}
{"SMILES": "COc1ccc2c(c1)/C(=N/NC(=O)c1cc3ccccc3[nH]1)C(=O)N2", "cell line": "ZR75", "IC50 [µM]": 17.9}
{"SMILES": "O=C(Nc1ccc(Cl)cc1)Nc1cccc(C(=O)Nc2ccc3[nH]ncc3c2)c1", "cell line": "KM12", "test": "ATP luminescence", "conditions": "72 h", "IC50 [µM]": "> 50"}
{"SMILES": "CCCCC(C(=O)COc1c(F)c(F)cc(F)c1F)n1cc([C@](C)(CC(C)C)NCc2ccc3ncccc3c2)nn1 (stereo partly shown)", "cell line": "BESM", "conditions": "72 h", "IC50 [µM]": "> 10"}
{"SMILES": "O=C(O)CCCc1ccccc1", "cell line": "PSN1", "test": "MTT", "conditions": "72 h", "IC50 [µM]": "> 50"}
{"SMILES": "O=C(Nc1ccc2[nH]ncc2c1)c1cccc(NC(=O)c2cc(C(F)(F)F)ccc2F)c1", "cell line": "KM12", "test": "ATP luminescence", "conditions": "72 h", "IC50 [µM]": 26.8}
{"SMILES": "COc1cc(N2CCC(N3CCN(C)CC3)CC2)ccc1Nc1ncc(Cl)c(Nc2ccccc2S(=O)(=O)C(C)C)n1", "cell line": "Rh41", "conditions": "72 h", "IC50 [µM]": 0.07}
{"SMILES": "O=C1Nc2ccccc2/C1=N/NC(=O)c1cc2ccccc2[nH]1", "cell line": "ZR75", "IC50 [µM]": 22.7}
{"SMILES": "O=C(Nc1ccc2[nH]ncc2c1)c1cccc(NC(=S)Nc2cc(C(F)(F)F)cc(C(F)(F)F)c2)c1", "cell line": "KM12", "test": "ATP luminescence", "conditions": "72 h", "IC50 [µM]": 19.6}
{"SMILES": "CN1C(=O)/C(=N\\NC(=O)c2cc3ccccc3[nH]2)c2cc(Br)ccc21", "cell line": "ZR75", "IC50 [µM]": 1.01}
{"SMILES": "CC1=CC(C)(C)N(Cc2ccccc2)c2ccc(O)cc21", "cell line": "Hep3B", "test": "MTT", "conditions": "72 h", "IC50 [µM]": 5.2}
